According to ChEMBL document CHEMBL2417474, “Synthesis, antiproliferative and anti-inflammatory activities of some novel 6-aryl-2-(p-(methanesulfonyl)phenyl)-4,5-dihydropyridazi-3(2H)-ones” (Eur J Med Chem, 2013):

Legend:
Format in all cases: functional
[1] = Growth inhibition of human EKVX cells assessed as cell growth at 10 uM after 48 hrs by sulforhodamine B assay; details: read-out: Activity
[2] = system: CAKI-1; assay: Growth inhibition of human CAKI-1 cells assessed as cell growth at 10 uM after 48 hrs by sulforhodamine B assay; details: CAKI-1, 48 h, read-out: Activity
[3] = system: SK-MEL-5; assay: Growth inhibition of human SK-MEL-5 cells assessed as cell growth at 10 uM after 48 hrs by sulforhodamine B assay; details: SK-MEL-5, 48 h, read-out: Activity
[4] = system: NCI-H460; assay: Growth inhibition of human NCI-H460 cells assessed as cell growth at 10 uM after 48 hrs by sulforhodamine B assay; details: NCI-H460, 48 h, read-out: Activity
[5] = system: SR; assay: Growth inhibition of human SR cells after 48 hrs by sulforhodamine B assay
Summary of the method: (§1)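 NCI 60-cell-line panel. Cells were grown in medium with 5% fetal calf serum and 2 mM L-glutamine, then preincubated 24 h in plates. Compounds were added from DMSO at five 10-fold concentrations from 100 to 0.01 µM and left on cells continuously for 48 h. Cell growth was read by sulforhodamine B protein stain. GI50 is the concentration that halves net protein increase relative to control cells.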

[6] = system: MOLT-4; assay: Growth inhibition of human MOLT4 cells after 48 hrs by sulforhodamine B assay; details: MOLT-4, 48 h; summary of the method: as §1
[7] = system: DU-145; assay: Growth inhibition of human DU145 cells after 48 hrs by sulforhodamine B assay; details: DU-145, 48 h; for CC50: read-out: LC50 (the source's name)
Summary of the method: (§2)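 NCI 60-cell-line panel grown in RPMI-type medium with 5% fetal calf serum and 2 mM L-glutamine. Cells preincubated 24 h, then exposed continuously for 48 h to compound in DMSO at 10^-4 to 10^-8 M (five 10-fold levels). Growth read by SRB protein stain. GI50 is the concentration giving a 50% reduction in net protein increase relative to control cells.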

[8] = system: LOX IMVI; assay: Growth inhibition of human LOXIMVI cells after 48 hrs by sulforhodamine B assay; details: for CC50: read-out: LC50 (the source's name); summary of the method: as §2
[9] = system: K562; assay: Growth inhibition of human K562 cells after 48 hrs by sulforhodamine B assay; details: K562, 48 h; for CC50: read-out: LC50 (the source's name); summary of the method: as §2
[10] = system: PC-3; assay: Growth inhibition of human PC3 cells assessed as cell growth at 10 uM after 48 hrs by sulforhodamine B assay; details: PC-3, 48 h, read-out: Activity
[11] = system: HL-60(TB); assay: Growth inhibition of human HL-60(TB) cells assessed as cell growth at 10 uM after 48 hrs by sulforhodamine B assay; details: HL-60, 48 h, read-out: Activity
[12] = Growth inhibition of human NCI-ADR-RES cells after 48 hrs by sulforhodamine B assay; summary of the method: as §1
[13] = system: Rattus norvegicus; assay: Antiinflammatory activity in Wistar rat assessed as inhibition of carrageenan-induced paw edema at 0.05 mmol/kg, po administered 30 mins prior challenge measured after 5 hrs
Summary of the method: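 Wistar rats of either sex, 150–175 g, fasted 16 h, 6 per group. Dosed orally at 0.05 mmol/kg, suspended in 1% CMC in water (10 ml/kg). 30 min later, 0.1 ml of 1% carrageenan in saline injected subplantar into the left hind paw. Paw volume read by plethysmometer at 0, 3 and 5 h. % inhibition = (1 − Vt/Vc) × 100 against the vehicle group.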

[14] = system: IGROV-1; assay: Growth inhibition of human IGROV1 cells after 48 hrs by sulforhodamine B assay; details: IGROV-1, 48 h; summary of the method: as §2
[15] = system: MDA-MB-468; assay: Growth inhibition of human MDA-MB-468 cells after 48 hrs by sulforhodamine B assay; details: MDA-MB-468, 48 h; summary of the method: as §1
[16] = system: HCT-116; assay: Growth inhibition of human HCT116 cells assessed as cell growth at 10 uM after 48 hrs by sulforhodamine B assay; details: HCT-116, 48 h, read-out: Activity
[17] = system: A498; assay: Growth inhibition of human A498 cells after 48 hrs by sulforhodamine B assay; details: A498, 48 h; for CC50: read-out: LC50 (the source's name); summary of the method: as §2
[18] = system: Malme-3M; assay: Growth inhibition of human MALME-3M cells assessed as cell growth at 10 uM after 48 hrs by sulforhodamine B assay; details: read-out: Activity
[19] = system: M14; assay: Growth inhibition of human M14 cells after 48 hrs by sulforhodamine B assay; details: M14, 48 h; for CC50: read-out: LC50 (the source's name); summary of the method: as §2
[20] = system: OVCAR-5; assay: Growth inhibition of human OVCAR5 cells assessed as cell growth at 10 uM after 48 hrs by sulforhodamine B assay; details: OVCAR-5, 48 h, read-out: Activity
[21] = system: CAKI-1; assay: Growth inhibition of human CAKI-1 cells after 48 hrs by sulforhodamine B assay; details: CAKI-1, 48 h; summary of the method: as §2
[22] = system: MDA-MB-468; assay: Growth inhibition of human MDA-MB-468 cells assessed as cell growth at 10 uM after 48 hrs by sulforhodamine B assay; details: MDA-MB-468, 48 h, read-out: Activity
[23] = system: SK-OV-3; assay: Growth inhibition of human SKOV3 cells after 48 hrs by sulforhodamine B assay; details: SK-OV-3, 48 h; summary of the method: as §1
[24] = system: SK-MEL-28; assay: Growth inhibition of human SK-MEL-28 cells assessed as cell growth at 10 uM after 48 hrs by sulforhodamine B assay; details: SK-MEL-28, 48 h, read-out: Activity
[25] = system: HOP-92; assay: Growth inhibition of human HOP92 cells after 48 hrs by sulforhodamine B assay; details: HOP-92, 48 h; for CC50: read-out: LC50 (the source's name); summary of the method: as §2
[26] = system: OVCAR-8; assay: Growth inhibition of human OVCAR8 cells after 48 hrs by sulforhodamine B assay; details: OVCAR-8, 48 h; summary of the method: as §1
[27] = system: HCT-15; assay: Growth inhibition of human HCT15 cells assessed as cell growth at 10 uM after 48 hrs by sulforhodamine B assay; details: HCT-15, 48 h, read-out: Activity
[28] = system: SF-539; assay: Growth inhibition of human SF539 cells after 48 hrs by sulforhodamine B assay; details: SF-539, 48 h; for CC50: read-out: LC50 (the source's name); summary of the method: as §1
[29] = system: KM12; assay: Growth inhibition of human KM12 cells assessed as cell growth at 10 uM after 48 hrs by sulforhodamine B assay; details: KM12, 48 h, read-out: Activity
[30] = system: MCF7; assay: Growth inhibition of human MCF7 cells after 48 hrs by sulforhodamine B assay; details: MCF7, 48 h; summary of the method: as §2
[31] = system: NCI-H23; assay: Growth inhibition of human NCI-H23 cells assessed as cell growth at 10 uM after 48 hrs by sulforhodamine B assay; details: NCI-H23, 48 h, read-out: Activity

Cc1cc(O)ccc1C1=NN(c2ccc(S(C)(=O)=O)cc2)C(=O)CC1
growth at 10 µM [1]: 72.2%
growth at 10 µM [2]: 25.4%
growth at 10 µM [3]: 68.3%
growth at 10 µM [4]: 73.1%
GI50 [5]: 3.39 µM
LC50 [5]: > 100 µM
TGI [5]: > 100 µM
GI50 [6]: 14.3 µM
LC50 [6]: > 100 µM
TGI [6]: > 100 µM
GI50 [7]: 24.7 µM
TGI [7]: > 100 µM
CC50 [7]: > 100 µM
GI50 [8]: 7.25 µM
TGI [8]: > 100 µM
CC50 [8]: > 100 µM
GI50 [9]: 3.74 µM
TGI [9]: > 100 µM
CC50 [9]: > 100 µM
growth at 10 µM [10]: 77.9%
growth at 10 µM [11]: 52.6%
GI50 [12]: 3.26 µM
LC50 [12]: > 100 µM
TGI [12]: > 100 µM
inhibition in vivo at 50 µmol/kg [13]: 52.6%
GI50 [14]: 7.13 µM
LC50 [14]: > 100 µM
TGI [14]: > 100 µM
GI50 [15]: 11 µM
LC50 (concentration killing 50% of cells) [15]: > 100 µM
TGI [15]: 44.3 µM
growth at 10 µM [16]: 52.4%
GI50 [17]: 2.78 µM
TGI [17]: 45.4 µM
CC50 [17]: > 100 µM
growth at 10 µM [18]: 52.7%
GI50 [19]: 3.85 µM
TGI [19]: > 100 µM
CC50 [19]: > 100 µM
growth at 10 µM [20]: 98%
LC50 (lethal concentration, 50% cell kill) [21]: > 100 µM
growth at 10 µM [22]: 103%
GI50 [23]: 9.77 µM
LC50 [23]: > 100 µM
TGI [23]: > 100 µM
growth at 10 µM [24]: 81.2%
GI50 [25]: 6.49 µM
TGI [25]: > 100 µM
CC50 [25]: > 100 µM
GI50 [26]: 12.3 µM
LC50 [26]: > 100 µM
TGI [26]: > 100 µM
growth at 10 µM [27]: 44.9%
GI50 [28]: 13.2 µM
TGI [28]: > 100 µM
CC50 [28]: > 100 µM
growth at 10 µM [29]: 47.6%
GI50 [30]: 20.7 µM
LC50 (concentration killing 50% of cells) [30]: > 100 µM
TGI [30]: > 100 µM
growth at 10 µM [31]: 32.9%

Cc1ccc(C2=NN(c3ccc(S(C)(=O)=O)cc3)C(=O)CC2)cc1
growth at 10 µM [3]: 13.9%
GI50 [5]: 0.29 µM
LC50 [5]: > 100 µM
TGI [5]: > 100 µM
GI50 [6]: 0.86 µM
LC50 [6]: > 100 µM
TGI [6]: > 100 µM
GI50 [7]: 2.91 µM
TGI [7]: > 100 µM
CC50 [7]: > 100 µM
GI50 [8]: 0.74 µM
TGI [8]: > 100 µM
CC50 [8]: > 100 µM
GI50 [9]: 0.37 µM
TGI [9]: > 100 µM
CC50 [9]: > 100 µM
growth at 10 µM [10]: 29.3%
growth at 10 µM [11]: -12%
GI50 [12]: 0.27 µM
LC50 [12]: > 100 µM
inhibition in vivo at 50 µmol/kg [13]: 60.5%
GI50 [14]: 0.83 µM
LC50 [14]: > 100 µM
TGI [14]: > 100 µM
GI50 [15]: 1.23 µM
LC50 (concentration killing 50% of cells) [15]: > 100 µM
TGI [15]: 4.86 µM
growth at 10 µM [16]: 17.7%
GI50 [17]: 0.14 µM
TGI [17]: 1.6 µM
CC50 [17]: > 100 µM
growth at 10 µM [18]: 45.5%
GI50 [19]: 0.38 µM
TGI [19]: > 100 µM
CC50 [19]: > 100 µM
growth at 10 µM [20]: 53.1%
GI50 [21]: 0.29 µM
LC50 (lethal concentration, 50% cell kill) [21]: > 100 µM
growth at 10 µM [22]: 23.9%
GI50 [23]: 1.15 µM
LC50 [23]: > 100 µM
TGI [23]: 20.7 µM
growth at 10 µM [24]: 51.4%
GI50 [25]: 0.42 µM
TGI [25]: 8.3 µM
CC50 [25]: > 100 µM
GI50 [26]: 0.74 µM
LC50 [26]: > 100 µM
TGI [26]: > 100 µM
GI50 [28]: 1.02 µM
TGI [28]: 17.4 µM
CC50 [28]: > 100 µM
growth at 10 µM [29]: 35%
GI50 [30]: 1.38 µM
LC50 (concentration killing 50% of cells) [30]: > 100 µM
TGI [30]: > 100 µM
growth at 10 µM [31]: -19.6%
